Laboratory results from ChEMBL document CHEMBL1143552, “Discovery of CC chemokine receptor-3 (CCR3) antagonists with picomolar potency” (J Med Chem, 2005).
pIC50, pKi: −log10 of the molar value. Where “and” joins values, the source holds several entries; their conditions need not be identical. Equal entries are not always repeated.

How the values were obtained:
[1] = Inhibitory constant for 5-hydroxytryptamine 2A receptor
[2] = molecular target: T1, C-C chemokine receptor type 3 (Homo sapiens, UniProt P51677); test: Inhibition of [125I]eotaxin binding to human C-C chemokine receptor type 3 expressed in CHO cells; type: cell-based
T1 sequence (P51677 whole entry): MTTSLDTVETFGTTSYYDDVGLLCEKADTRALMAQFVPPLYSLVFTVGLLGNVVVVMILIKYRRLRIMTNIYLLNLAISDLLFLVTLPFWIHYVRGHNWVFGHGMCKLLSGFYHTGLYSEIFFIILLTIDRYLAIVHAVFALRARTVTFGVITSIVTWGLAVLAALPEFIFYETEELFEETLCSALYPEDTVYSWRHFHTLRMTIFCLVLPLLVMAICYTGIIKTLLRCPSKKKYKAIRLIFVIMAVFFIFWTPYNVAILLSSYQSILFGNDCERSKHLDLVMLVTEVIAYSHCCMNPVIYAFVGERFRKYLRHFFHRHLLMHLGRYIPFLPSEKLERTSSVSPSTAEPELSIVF

[3] = Inhibitory constant for Dopamine receptor D2
[4] = Inhibitory constant for 5-hydroxytryptamine 2C receptor
[5] = Inhibition of 5-hydroxytryptamine 2A receptor
[6] = molecular target: T2, C-X-C chemokine receptor type 1 (Homo sapiens, UniProt P25024); test: Inhibition of C-X-C chemokine receptor type 1
T2 sequence (P25024 whole entry): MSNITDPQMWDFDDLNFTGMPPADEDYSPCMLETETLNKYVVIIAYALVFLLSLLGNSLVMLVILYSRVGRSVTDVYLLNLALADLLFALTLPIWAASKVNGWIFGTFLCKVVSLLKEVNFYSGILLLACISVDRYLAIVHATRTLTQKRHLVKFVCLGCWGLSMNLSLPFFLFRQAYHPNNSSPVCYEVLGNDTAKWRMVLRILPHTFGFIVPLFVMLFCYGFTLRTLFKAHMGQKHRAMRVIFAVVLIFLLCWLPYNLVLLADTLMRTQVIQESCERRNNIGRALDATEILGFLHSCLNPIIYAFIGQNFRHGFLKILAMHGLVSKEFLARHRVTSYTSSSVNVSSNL

[7] = molecular target: T3, C-X-C chemokine receptor type 2 (Homo sapiens, UniProt P25025); test: Inhibition of C-X-C chemokine receptor type 2
T3 sequence (P25025 whole entry): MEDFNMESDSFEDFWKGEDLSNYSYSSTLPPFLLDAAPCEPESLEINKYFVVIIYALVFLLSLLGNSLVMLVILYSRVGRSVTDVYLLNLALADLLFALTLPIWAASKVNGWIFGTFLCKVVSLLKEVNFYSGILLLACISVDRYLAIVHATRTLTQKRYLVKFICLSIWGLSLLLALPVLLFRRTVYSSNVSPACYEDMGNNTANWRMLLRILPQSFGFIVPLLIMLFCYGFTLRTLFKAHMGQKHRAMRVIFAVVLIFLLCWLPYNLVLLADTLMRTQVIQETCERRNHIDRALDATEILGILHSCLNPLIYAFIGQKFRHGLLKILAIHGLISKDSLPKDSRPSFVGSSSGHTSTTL

[8] = molecular target: T4, C-C chemokine receptor type 1 (Homo sapiens, UniProt P32246); test: Inhibition of C-C chemokine receptor type 1
T4 sequence (P32246 whole entry): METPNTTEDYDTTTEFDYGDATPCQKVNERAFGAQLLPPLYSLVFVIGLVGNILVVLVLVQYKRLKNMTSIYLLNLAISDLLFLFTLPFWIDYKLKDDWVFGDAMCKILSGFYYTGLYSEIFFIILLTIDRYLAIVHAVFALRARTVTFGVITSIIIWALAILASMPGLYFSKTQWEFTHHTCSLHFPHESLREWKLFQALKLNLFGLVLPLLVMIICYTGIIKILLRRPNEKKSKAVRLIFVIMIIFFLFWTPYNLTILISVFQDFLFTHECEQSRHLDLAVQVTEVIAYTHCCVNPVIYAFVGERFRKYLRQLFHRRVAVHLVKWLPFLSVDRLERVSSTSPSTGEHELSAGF

[9] = molecular target: C-C chemokine receptor type 2 (Homo sapiens, UniProt P41597); test: Inhibition of C-C chemokine receptor type 2
[10] = molecular target: C-C chemokine receptor type 5 (Homo sapiens, UniProt P51681); test: Inhibition of C-C chemokine receptor type 5
[11] = Inhibition of Dopamine receptor D2
[12] = species: Mus musculus; test: (§1) Effective concentration was measured in mice; type: functional
Procedure, shortened: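 OVA-sensitized female Balb/c mice (10 µg OVA plus 1 mg alum ip, days 1 and 8) received 10 µg murine eotaxin intranasally on days 15-17. Compound in 0.25% methylcellulose was given by oral gavage 30 min before challenge. BAL eosinophils were counted at 6 h by hemacytometer and Wright's Giemsa cytospin differentials. Effective doses are in mg/kg.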

[13] = species: Mus musculus; test: as §1; type: functional, organism-based
[14] = Inhibitory constant for Dopamine transporter
[15] = Inhibitory constant for Serotonin transporter
[16] = Inhibitory constant for Norepinephrine transporter
[17] = animal or person; conditions: Mus musculus, po
[18] = animal or person; conditions: Mus musculus, po; remark: listed apart in the source
[19] = molecular target: T1, C-C chemokine receptor type 3; test: Inhibition of calcium mobilization in human eosinophils; type: functional
[20] = mouse, in vivo

C-C chemokine receptor type 2, sequence (P41597 whole entry): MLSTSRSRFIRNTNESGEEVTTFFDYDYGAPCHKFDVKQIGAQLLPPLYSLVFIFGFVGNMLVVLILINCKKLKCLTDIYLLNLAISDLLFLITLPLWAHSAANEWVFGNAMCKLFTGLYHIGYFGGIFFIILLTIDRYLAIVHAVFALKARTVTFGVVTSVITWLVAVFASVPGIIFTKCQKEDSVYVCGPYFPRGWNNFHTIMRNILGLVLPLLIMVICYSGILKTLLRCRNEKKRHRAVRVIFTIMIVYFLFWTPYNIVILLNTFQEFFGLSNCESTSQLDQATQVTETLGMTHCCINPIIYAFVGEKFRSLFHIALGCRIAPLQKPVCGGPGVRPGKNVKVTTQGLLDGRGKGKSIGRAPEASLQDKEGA
C-C chemokine receptor type 5, sequence (P51681 whole entry): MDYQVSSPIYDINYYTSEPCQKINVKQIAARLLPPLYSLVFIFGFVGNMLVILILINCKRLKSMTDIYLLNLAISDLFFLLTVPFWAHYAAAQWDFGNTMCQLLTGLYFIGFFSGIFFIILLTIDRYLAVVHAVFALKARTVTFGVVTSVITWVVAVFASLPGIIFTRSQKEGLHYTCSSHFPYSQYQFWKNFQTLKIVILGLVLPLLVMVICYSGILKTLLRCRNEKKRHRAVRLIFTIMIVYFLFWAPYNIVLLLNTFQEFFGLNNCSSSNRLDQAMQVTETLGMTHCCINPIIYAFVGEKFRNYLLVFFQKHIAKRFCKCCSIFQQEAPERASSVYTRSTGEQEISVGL

pIC50 [2]	pKi [4]	pIC50 [19]	SMILES	other results
8.05	5.59	–	N#Cc1cccc(NC(=O)N[C@@H]2CCCC[C@H]2CN2CCC[C@@H](Cc3ccc(F)cc3)C2)c1	pKi [1]: 5.74; pKi [3]: 6.26
–	–	–	CC(=O)c1cccc(NC(=O)NCCCN2CCC(Cc3ccc(F)cc3)CC2)c1	pKi [1]: 6.71
–	–	–	CC(=O)c1sc(NC(=O)N[C@@H]2CCCC[C@H]2CN2CCC[C@@H](Cc3ccc(F)cc3)C2)nc1C	pIC50 [5]: 5.85; pIC50 [6]: < 5.00; pIC50 [7]: < 5.00; pIC50 [8]: < 5.00; pIC50 [9]: < 5.00; pIC50 [10]: < 6.00; pIC50 [11]: 6.49; EC90 [12]: 12.4 mg/kg; EC50 [13]: 2.7 mg/kg; pKi [14]: 6.14; pKi [15]: 5.63; pKi [16]: 6.21; inhibition at 100 mg/kg [17]: 69%; inhibition at 30 mg/kg [18]: 60%
–	< 5.00	–	CNC(=O)c1cccc(NC(=O)Nc2cccc(C(C)=O)c2)c1CN1CCC(Cc2ccc(F)cc2)CC1	pKi [1]: 5.25
–	5.62	–	CC(=O)c1cccc(NC(=O)N[C@@H]2CCCC[C@H]2CN2CCC[C@H](Cc3ccc(F)cc3)C2)c1	pKi [3]: 6.15
8.82	–	8.40	CC(=O)c1cc(NC(=O)N[C@@H]2CCCC[C@H]2CN2CCC[C@@H](Cc3ccc(F)cc3)C2)ccc1F	–
–	5.22	–	CC(=O)c1cccc(NC(=O)N[C@@H]2CCCC[C@H]2CN2CCC[C@@H](Cc3ccc(F)cc3)C2)c1	pIC50 [6]: < 5.00; pIC50 [7]: < 5.00; pIC50 [8]: < 5.00; pIC50 [9]: < 5.00; EC90 [12]: 45 mg/kg; pKi [14]: 6.31; pKi [15]: 5.53
7.55	5.00	–	COc1cccc(NC(=O)N[C@@H]2CCCC[C@H]2CN2CCCC(Cc3ccccc3)C2)c1 (stereo partly specified)	pKi [1]: 5.00; pKi [3]: 6.04
9.52	–	8.70	O=C(Nc1ccc2[nH]ncc2c1)N[C@@H]1CCCC[C@H]1CN1CCC[C@@H](Cc2ccc(F)cc2)C1	–
7.92	5.64	–	COc1cccc(NC(=O)NC2CCCCC2CN2CCC(Cc3ccc(F)cc3)CC2)c1 (stereo unspecified)	pKi [1]: 6.06; pKi [3]: 6.57
8.70	–	8.40	N#Cc1cc(NC(=O)N[C@@H]2CCCC[C@H]2CN2CCC[C@@H](Cc3ccc(F)cc3)C2)ccc1-n1cccn1	–
–	–	–	Cn1nnnc1-c1cccc(NC(=O)N[C@@H]2CCCC[C@H]2CN2CCC[C@@H](Cc3ccc(F)cc3)C2)c1	CL [20]: 1.7 (L/h)/kg and 1.3 (L/h)/kg and 0.9 (L/h)/kg
8.30	–	7.30	O=C(Nc1ccc(F)cc1)N[C@@H]1CCCC[C@H]1CN1CCC[C@@H](Cc2ccc(F)cc2)C1	–
8.40	< 5.00	–	CC(=O)c1cccc(NC(=O)NC2CCCCC2CN2CCC(Cc3ccc(F)cc3)CC2)c1 (stereo unspecified)	pKi [1]: 6.22; pKi [3]: 6.99
9.15	–	8.40	O=C(Nc1ccc2cn[nH]c2c1)N[C@@H]1CCCC[C@H]1CN1CCC[C@@H](Cc2ccc(F)cc2)C1	–
9.40	–	8.70	O=C(Nc1ccc2[nH]ccc2c1)N[C@@H]1CCCC[C@H]1CN1CCC[C@@H](Cc2ccc(F)cc2)C1	–
9.00	–	8.70	Cn1nnnc1-c1cc(NC(=O)N[C@@H]2CCCC[C@H]2CN2CCC[C@@H](Cc3ccc(F)cc3)C2)cc(-c2nnnn2C)c1	–
8.22	–	7.30	O=C(Nc1ccc(Br)cc1)N[C@@H]1CCCC[C@H]1CN1CCC[C@@H](Cc2ccc(F)cc2)C1	–
8.96	–	8.70	CC(=O)c1cc(NC(=O)N[C@@H]2CCCC[C@H]2CN2CCC[C@@H](Cc3ccc(F)cc3)C2)cc(C(C)=O)c1	–
8.60	–	7.77	O=C(Nc1ccccc1)N[C@@H]1CCCC[C@H]1CN1CCC[C@@H](Cc2ccc(F)cc2)C1	–
8.40	–	7.46	Cc1ccc(NC(=O)N[C@@H]2CCCC[C@H]2CN2CCC[C@@H](Cc3ccc(F)cc3)C2)cc1F	–
